What was measured:
Rat [1] = assay: concentration in brain after dosing; details: 0.75 h; dosed: 2-Methyltetrahydrofuran; 40 mg/kg; iv; Male; Harlan Sprague Dawley
Rat [2] = assay: concentration in brain after dosing; details: 7 min; dosed: 2-Methyltetrahydrofuran; 40 mg/kg; iv; Male; Harlan Sprague Dawley
Rat [3] = assay: concentration in brain after dosing; details: 2 h; dosed: 2-Methyltetrahydrofuran; 40 mg/kg; iv; Female; Harlan Sprague Dawley
Rat [4] = assay: concentration in plasma after dosing; details: 0.2 h; dosed: 2-Methyltetrahydrofuran; 40 mg/kg; iv; Male; Harlan Sprague Dawley
Rat [5] = assay: concentration in plasma after dosing; details: 2 h; dosed: 2-Methyltetrahydrofuran; 40 mg/kg; iv; Female; Harlan Sprague Dawley
Rat [6] = assay: concentration in plasma after dosing; details: 6 h; dosed: 2-Methyltetrahydrofuran; 40 mg/kg; iv; Male; Harlan Sprague Dawley
Rat [7] = assay: concentration in plasma after dosing; details: 7 min; dosed: 2-Methyltetrahydrofuran; 40 mg/kg; iv; Male; Harlan Sprague Dawley
Rat [8] = assay: concentration in plasma after dosing; details: 2 min; dosed: 2-Methyltetrahydrofuran; 40 mg/kg; iv; Female; Harlan Sprague Dawley
Rat [9] = assay: concentration in liver after dosing; details: 12 h; dosed: Fluorotelomer alcohol 8+2; 80 mg/kg; oral; Female; Harlan Sprague Dawley
Rat [10] = assay: concentration in liver after dosing; details: 3 h; dosed: Fluorotelomer alcohol 8+2; 24 mg/kg; oral; Male; Harlan Sprague Dawley
Rat [11] = assay: concentration in brain after dosing; details: 12 h; dosed: Fluorotelomer alcohol 8+2; 24 mg/kg; oral; Male; Harlan Sprague Dawley
Rat [12] = assay: concentration in liver after dosing; details: 3 h; dosed: Fluorotelomer alcohol 8+2; 80 mg/kg; oral; Female; Harlan Sprague Dawley
Rat [13] = assay: concentration in kidney after dosing; details: 6 h; dosed: Fluorotelomer alcohol 8+2; 24 mg/kg; oral; Male; Harlan Sprague Dawley
Rat [14] = assay: concentration in plasma after dosing; details: dosed: Fluorotelomer alcohol 8+2, 12 mg/kg, oral, Male, Harlan Sprague Dawley
Rat [15] = assay: concentration in kidney after dosing; details: 1 h; dosed: Fluorotelomer alcohol 8+2; 24 mg/kg; oral; Male; Harlan Sprague Dawley
Rat [16] = assay: concentration in kidney after dosing; details: 1 h; dosed: Fluorotelomer alcohol 8+2; 80 mg/kg; oral; Female; Harlan Sprague Dawley
Rat [17] = assay: concentration in plasma after dosing; details: 18 h; dosed: Gemfibrozil; 4.29 mg/kg; oral; Male; Sprague-Dawley
Rat [18] = assay: concentration in plasma after dosing; details: 5 min; dosed: Gemfibrozil; 4.29 mg/kg; oral; Male; Sprague-Dawley
Rat [19] = assay: concentration in liver after dosing; details: 0.5 h; dosed: Perfluorohexanoic Acid; 80 mg/kg; oral; Male; Harlan Sprague Dawley
Rat [20] = assay: concentration in kidney after dosing; details: 1 h; dosed: Perfluorohexanoic Acid; 80 mg/kg; oral; Female; Harlan Sprague Dawley
Rat [21] = assay: concentration in plasma after dosing; details: 5 min; dosed: Perfluorohexanoic Acid; 40 mg/kg; iv; Male; F344
Rat [22] = assay: concentration in plasma after dosing; details: 1.5 h; dosed: Perfluorohexanoic Acid; 40 mg/kg; iv; Male; F344
Rat [23] = assay: concentration in plasma after dosing; details: dosed: Perfluorohexanoic Acid, 40 mg/kg, iv, Male, F344
Rat [24] = assay: concentration in plasma after dosing; details: dosed: Perfluorohexanoic Acid, 40 mg/kg, oral, Male, Harlan Sprague Dawley
Rat [25] = assay: concentration in liver after dosing; details: 864 h; dosed: Perfluorooctane Sulfonate; 2 mg/kg; oral; Female; Harlan Sprague Dawley
Rat [26] = assay: concentration in liver after dosing; details: 1848 h; dosed: Perfluorooctane Sulfonate; 2 mg/kg; oral; Female; Harlan Sprague Dawley
Rat [27] = assay: concentration in brain after dosing; details: 24 h; dosed: Perfluorooctane Sulfonate; 20 mg/kg; oral; Female; F344
Rat [28] = assay: concentration in plasma after dosing; details: dosed: Perfluorooctane Sulfonate, 2 mg/kg, iv, Female, Harlan Sprague-Dawley
Rat [29] = assay: concentration in kidney after dosing; details: 6 h; dosed: Perfluorooctane Sulfonate; 20 mg/kg; oral; Female; F344
Rat [30] = assay: concentration in kidney after dosing; details: 3360 h; dosed: Perfluorooctane Sulfonate; 20 mg/kg; oral; Male; Harlan Sprague Dawley
Rat [31] = assay: concentration in plasma after dosing; details: dosed: Perfluorooctane Sulfonate, 2 mg/kg, oral, Female, Harlan Sprague Dawley
Rat [32] = assay: concentration in kidney after dosing; details: 1848 h; dosed: Perfluorooctane Sulfonate; 20 mg/kg; oral; Male; Harlan Sprague Dawley
Rat [33] = assay: concentration in kidney after dosing; details: 3360 h; dosed: Perfluorooctane Sulfonate; 2 mg/kg; oral; Female; Harlan Sprague Dawley
human = assay: concentration in blood after dosing; details: dosed: trichloroethylene, 100 ppm, inhalation, duration: 4 hr, person
Summary of the method: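 Points were largely digitised from plot screenshots with WebPlotDigitizer or otherwise copied from tables, and they remain in the units each source reported. They come from published in vivo toxicokinetic studies and two structured collections. Sampling and analytical methods follow each source and were often not reported.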

CC1CCCO1 (stereo unspecified) [2-Methyltetrahydrofuran]
Details | concentration in brain [µg/mL] | concentration in plasma [µg/mL]
Rat [1] | 15.8 | –
Rat [2] | 23.7 | –
Rat [3] | 3.53 | –
Rat [4] | – | 37.6
Rat [5] | – | 3.58
Rat [6] | – | 0.0169
Rat [7] | – | 48.1
Rat [8] | – | 52.5

O=C(O)CCC(F)(F)C(F)(F)C(F)(F)C(F)(F)C(F)(F)C(F)(F)C(F)(F)F [Fluorotelomer acid 7+3]
Details | concentration in brain [ng/g] | concentration in kidney [ng/g] | concentration in liver [ng/g]
Rat [9] | – | – | 7200
Rat [10] | – | – | 2780
Rat [11] | 98.2 | – | –
Rat [12] | – | – | 10700
Rat [13] | – | 1250 | –
Rat [15] | – | 568 | –
Rat [16] | – | 762 | –

Rat [14]
Details | concentration in plasma [ng/mL]
48 h | 169
192 h | 26.3

Cc1ccc(C)c(OCCCC(C)(C)C(=O)O)c1 [Gemfibrozil]
Details | concentration in plasma [µg/mL]
Rat [17] | 0.127
Rat [18] | 0.485

O=C(O)C(F)(F)C(F)(F)C(F)(F)C(F)(F)C(F)(F)F [Perfluorohexanoic Acid]
Details | concentration in kidney [ng/g] | concentration in liver [ng/g] | concentration in plasma [ng/mL]
Rat [19] | – | 67900 | –
Rat [20] | 85800 | – | –
Rat [21] | – | – | 540
Rat [22] | – | – | 336

concentration in plasma [ng/mL]
Details | 0.5 h | 3 h | 5 min | 9 h
Rat [23] | – | 1450 | 35700 | –
Rat [24] | 65500 | – | – | 4960

O=S(=O)([O-])C(F)(F)C(F)(F)C(F)(F)C(F)(F)C(F)(F)C(F)(F)C(F)(F)C(F)(F)F [Perfluorooctane Sulfonate]
Details | concentration in brain [ng/g] | concentration in kidney [ng/g] | concentration in liver [ng/g]
Rat [25] | – | – | 9930
Rat [26] | – | – | 5680
Rat [27] | 15200 | – | –
Rat [29] | – | 133000 | –
Rat [30] | – | 10400 | –
Rat [32] | – | 25300 | –
Rat [33] | – | 651 | –

concentration in plasma [ng/mL]
Details | 5 min | 24 h | 192 h | 1200 h
Rat [28] | 5510 | 3580 | – | 562
Rat [31] | 27.5 | – | 3830 | 1210

ClC=C(Cl)Cl [trichloroethylene]
human
Details | concentration in blood [µmol/L]
0 h | 13
0.17 h | 4.9
0.5 h | 3.28
1 h | 2.2
1.5 h | 1.69
2 h | 1.34
3 h | 1.07
4 h | 0.865
6 h | 0.583
8 h | 0.392
10 h | 0.259

Reference: EPA's CvTdb concentration-time database
